Data from ChEMBL document CHEMBL4359823, “Switching on the activity of 1,5-diaryl-pyrrole derivatives against drug-resistant ESKAPE bacteria: Structure-activity relationships and mode of action studies” (Eur J Med Chem, 2019).
Converted amounts (≈) assume the structure as drawn.

Columns and labels:
Staphylococcus aureus [1] = assay: Antibacterial activity against Staphylococcus aureus NCTC13616 assessed as generation of drug resistance at 2 times MIC measured after 48 hrs by agar-based microbroth dilution method; format: functional
In short: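 Agar method: exponentially growing bacteria, in known numbers, plated on agar with doubling compound concentrations at and above the MIC; incubated 48 hours. Colonies growing above the MIC were picked and re-tested by microbroth MIC for raised resistance. Resistance frequency reported at 2xMIC.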

Staphylococcus aureus [2] = assay: Antibacterial activity against methicillin resistant Staphylococcus aureus NCTC13616 measured after overnight incubation by microbroth dilution method; format: functional
In short: (§1)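 Microbroth dilution: DMSO stocks diluted in water, 2-fold series. Overnight TSB cultures back-diluted to OD 0.01 and mixed 1:1 with compound. Incubated overnight at 37 °C; MIC taken as lowest concentration without visible growth (<0.1 OD600). Run in duplicate; matching DMSO levels checked for effect on growth.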

Staphylococcus aureus [3] = assay: Antibacterial activity against methicillin sensitive Staphylococcus aureus NCTC 6571 measured after overnight incubation by microbroth dilution method; format: functional; in short: as §1
Topoisomerase IV = Topoisomerase IV (Staphylococcus aureus, UniProt P0C1S7+P0C1U9); assay: Inhibition of Staphylococcus aureus topoisomerase-4 expressed in Escherichia coli assessed as relaxation of pBR322 substrate measured after 30 mins by agarose gel electrophoresis
Staphylococcus aureus [4] = assay: Antibacterial activity against methicillin resistant Staphylococcus aureus NCTC13277 measured after overnight incubation by microbroth dilution method; format: functional; in short: as §1
Escherichia coli [5] = assay: Antibacterial activity against Escherichia coli NCTC12923 measured after overnight incubation by microbroth dilution method; format: functional
In short: (§2)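 Microbroth dilution MIC. Compound DMSO stocks were diluted in water as a 2-fold series. Overnight TSB cultures were back-diluted to OD 0.01 and mixed 1:1 with compound. Plates were incubated overnight at 37 °C. MIC was the lowest concentration without visible growth (<0.1 OD600), run in duplicate.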

Klebsiella pneumoniae [6] = assay: Antibacterial activity against Klebsiella pneumoniae M6 measured after overnight incubation by microbroth dilution method; format: functional; in short: as §2
Acinetobacter baumannii [7] = assay: Antibacterial activity against Acinetobacter baumannii ATCC 17978 measured after overnight incubation by microbroth dilution method; format: functional; in short: as §2
Enterococcus faecalis [8] = assay: Antibacterial activity against vancomycin resistant Enterococcus faecalis NCTC12204 measured after overnight incubation by microbroth dilution method; format: functional; in short: as §1
[9] = Inhibition of Staphylococcus aureus DNA gyrase subunit A2B2 using relaxed pBR322 DNA as substrate measured after 30 mins in presence of ATP by ethidium bromide-based gel electrophoresis
In short: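 Supercoiling assay with S. aureus wild-type or S84L gyrase and relaxed pBR322, with or without varying compound, at 37 °C for 30 min. The reaction was stopped with STEB and extracted with chloroform:isoamyl alcohol (24:1). The aqueous phase was run on a 1% agarose gel and the supercoiled band quantified. IC50 came from at least three independent replicates.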

Enterococcus faecium = assay: Antibacterial activity against Enterococcus faecium NCTC12204 assessed as generation of drug resistance at 2 times MIC measured after 48 hrs by agar-based microbroth dilution method
Enterococcus faecalis [10] = assay: Antibacterial activity against vancomycin sensitive Enterococcus faecalis NCTC775 measured after overnight incubation by microbroth dilution method; format: functional; in short: as §1
Enterococcus faecalis [11] = assay: Antibacterial activity against vancomycin resistant Enterococcus faecalis NCTC12201 measured after overnight incubation by microbroth dilution method; format: functional; in short: as §1
Staphylococcus aureus [12] = assay: Antibacterial activity against methicillin-resistant Staphylococcus aureus EMRSA15 measured after overnight incubation by microbroth dilution method; format: functional; in short: as §1
Staphylococcus aureus [13] = assay: Antibacterial activity against methicillin-sensitive Staphylococcus aureus ATCC 9144 measured after overnight incubation by microbroth dilution method; format: functional; in short: as §1
Staphylococcus aureus [14] = assay: Antibacterial activity against methicillin-resistant Staphylococcus aureus MRSA252 measured after overnight incubation by microbroth dilution method; format: functional; in short: as §1
Acinetobacter baumannii [15] = assay: Antibacterial activity against Acinetobacter baumannii ATCC 17978 measured after overnight incubation in presence of polymyxin B nonapeptide by microbroth dilution method; format: functional
Acinetobacter baumannii [16] = assay: Antibacterial activity against Acinetobacter baumannii AYE measured after overnight incubation in presence of polymyxin B nonapeptide by microbroth dilution method; format: functional
Klebsiella pneumoniae [17] = assay: Antibacterial activity against Klebsiella pneumoniae NCTC13368 measured after overnight incubation in presence of polymyxin B nonapeptide by microbroth dilution method; format: functional
Klebsiella pneumoniae [18] = assay: Antibacterial activity against Klebsiella pneumoniae M6 measured after overnight incubation in presence of polymyxin B nonapeptide by microbroth dilution method; format: functional
Acinetobacter baumannii [19] = assay: Antibacterial activity against Acinetobacter baumannii AYE measured after overnight incubation by microbroth dilution method; format: functional; in short: as §2
Pseudomonas aeruginosa [20] = assay: Antibacterial activity against Pseudomonas aeruginosa NCTC13437 measured after overnight incubation by microbroth dilution method; format: functional; in short: as §2
Klebsiella pneumoniae [21] = assay: Antibacterial activity against Klebsiella pneumoniae NCTC13368 measured after overnight incubation by microbroth dilution method; format: functional; in short: as §2
Escherichia coli [22] = assay: Antibacterial activity against Escherichia coli NCTC12923 measured after overnight incubation in presence of polymyxin B nonapeptide by microbroth dilution method; format: functional
Pseudomonas aeruginosa [23] = assay: Antibacterial activity against Pseudomonas aeruginosa PAO1 measured after overnight incubation in presence of polymyxin B nonapeptide by microbroth dilution method; format: functional
Pseudomonas aeruginosa [24] = assay: Antibacterial activity against Pseudomonas aeruginosa PAO1 measured after overnight incubation by microbroth dilution method; format: functional; in short: as §2
Pseudomonas aeruginosa [25] = assay: Antibacterial activity against Pseudomonas aeruginosa NCTC13437 measured after overnight incubation in presence of polymyxin B nonapeptide by microbroth dilution method; format: functional

Sequence of Topoisomerase IV (P0C1U9 whole entry): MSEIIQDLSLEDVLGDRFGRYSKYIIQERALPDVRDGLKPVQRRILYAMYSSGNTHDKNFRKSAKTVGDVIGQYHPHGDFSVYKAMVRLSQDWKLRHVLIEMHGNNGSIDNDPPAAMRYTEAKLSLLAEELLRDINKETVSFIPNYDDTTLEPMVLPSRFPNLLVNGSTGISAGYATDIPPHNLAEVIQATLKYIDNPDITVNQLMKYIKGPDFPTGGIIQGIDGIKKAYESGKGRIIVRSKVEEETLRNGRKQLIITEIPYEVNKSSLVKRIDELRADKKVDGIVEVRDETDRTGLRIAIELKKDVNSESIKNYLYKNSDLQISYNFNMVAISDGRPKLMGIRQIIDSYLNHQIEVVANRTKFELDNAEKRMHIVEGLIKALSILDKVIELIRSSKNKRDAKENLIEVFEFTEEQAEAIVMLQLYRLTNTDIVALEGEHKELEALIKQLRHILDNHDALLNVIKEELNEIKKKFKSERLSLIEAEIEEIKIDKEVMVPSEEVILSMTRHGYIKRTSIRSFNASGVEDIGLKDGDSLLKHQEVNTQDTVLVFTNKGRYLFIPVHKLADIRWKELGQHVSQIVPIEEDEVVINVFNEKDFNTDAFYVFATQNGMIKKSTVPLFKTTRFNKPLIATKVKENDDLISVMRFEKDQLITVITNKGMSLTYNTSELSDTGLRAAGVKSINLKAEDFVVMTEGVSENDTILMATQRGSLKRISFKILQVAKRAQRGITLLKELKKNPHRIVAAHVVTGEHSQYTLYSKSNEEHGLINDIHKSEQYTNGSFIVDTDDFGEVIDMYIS
Sequence of Topoisomerase IV (P0C1S7 whole entry): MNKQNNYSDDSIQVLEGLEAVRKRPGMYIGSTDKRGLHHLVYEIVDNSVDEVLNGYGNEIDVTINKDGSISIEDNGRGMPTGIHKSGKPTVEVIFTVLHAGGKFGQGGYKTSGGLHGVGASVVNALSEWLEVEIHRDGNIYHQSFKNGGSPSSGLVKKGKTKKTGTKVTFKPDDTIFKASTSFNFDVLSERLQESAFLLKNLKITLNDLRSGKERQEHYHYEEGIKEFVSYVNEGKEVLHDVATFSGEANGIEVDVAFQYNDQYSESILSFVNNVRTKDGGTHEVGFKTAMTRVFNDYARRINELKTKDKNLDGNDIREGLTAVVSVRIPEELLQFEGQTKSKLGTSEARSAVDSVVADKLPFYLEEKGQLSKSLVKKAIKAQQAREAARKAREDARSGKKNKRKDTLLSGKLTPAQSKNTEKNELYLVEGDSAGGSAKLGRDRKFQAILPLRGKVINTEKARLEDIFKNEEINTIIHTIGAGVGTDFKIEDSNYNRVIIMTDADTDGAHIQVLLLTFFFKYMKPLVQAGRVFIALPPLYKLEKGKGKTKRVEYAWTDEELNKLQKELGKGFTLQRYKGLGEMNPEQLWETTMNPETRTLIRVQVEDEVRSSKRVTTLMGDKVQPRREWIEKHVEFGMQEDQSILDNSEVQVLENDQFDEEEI

With `C[C@H]1COc2c(N3CCN(C)CC3)c(F)cc3c(=O)c(C(=O)O)cn1c23.C[C@H]1COc2c(N3CCN(C)CC3)c(F)cc3c(=O)c(C(=O)O)cn1c23.O` [LEVOFLOXACIN] the Activity (Staphylococcus aureus [1]) was 1.87e-05, the MIC (Staphylococcus aureus [2]) was 8 µg/mL and the MIC (Staphylococcus aureus [3]) was 0.12 µg/mL. For the same compound, the IC50 (Topoisomerase IV) was 9.85 µM, the MIC (Staphylococcus aureus [4]) was 8 µg/mL and the MIC (Escherichia coli [5]) was < 0.12 µg/mL. For the same compound, the MIC (Klebsiella pneumoniae [6]) was 0.12 µg/mL, the MIC (Acinetobacter baumannii [7]) was 0.12 µg/mL and the MIC (Enterococcus faecalis [8]) was 0.5 µg/mL. The IC50 [9] was 8.71 µg/mL, the Activity (Enterococcus faecium) was 7.08e-06 and the MIC (Enterococcus faecalis [10]) was 1 µg/mL. For the same compound, the MIC (Enterococcus faecalis [11]) was 1 µg/mL.
Work on `Cc1ccc(CNCc2cc(C)n(-c3ccc(Cl)cc3)c2C)cc1` yielded an MIC (Staphylococcus aureus [12]) of 64 µg/mL (≈ 189 µM), an MIC (Staphylococcus aureus [13]) of 64 µg/mL (≈ 189 µM) and an MIC (Staphylococcus aureus [14]) of 64 µg/mL (≈ 189 µM). The MIC (Enterococcus faecalis [8]) was 32 µg/mL (≈ 94.4 µM), the MIC (Enterococcus faecalis [10]) was 64 µg/mL (≈ 189 µM) and the MIC (Enterococcus faecalis [11]) was 64 µg/mL (≈ 189 µM).
Work on `Cc1cc(CN2CCN(C3CC4CCC3C4)CC2)c(C)n1-c1ccc(Cl)cc1` (stereo not drawn) yielded an MIC (Staphylococcus aureus [12]) of 64 µg/mL (≈ 161 µM), an MIC (Staphylococcus aureus [13]) of 64 µg/mL (≈ 161 µM) and an MIC (Staphylococcus aureus [14]) of 64 µg/mL (≈ 161 µM). It also gave an MIC (Enterococcus faecalis [8]) of 32 µg/mL (≈ 80.4 µM), an MIC (Enterococcus faecalis [10]) of 64 µg/mL (≈ 161 µM) and an MIC (Enterococcus faecalis [11]) of 32 µg/mL (≈ 80.4 µM).
For `Cc1c(CNCc2ccccc2)cc(-c2ccc(Cl)cc2)n1-c1ccc(Cl)cc1`, the MIC (Acinetobacter baumannii [15]) was 16 µg/mL, the MIC (Acinetobacter baumannii [16]) was 16 µg/mL and the MIC (Staphylococcus aureus [2]) was 8 µg/mL (≈ 19 µM). The MIC (Klebsiella pneumoniae [17]) was > 128 µg/mL, the MIC (Staphylococcus aureus [3]) was 8 µg/mL (≈ 19 µM) and the MIC (Klebsiella pneumoniae [18]) was 32 µg/mL. For the same compound, the MIC (Acinetobacter baumannii [19]) was > 128 µg/mL, the MIC (Staphylococcus aureus [4]) was 4 µg/mL (≈ 9.49 µM) and the MIC (Escherichia coli [5]) was > 128 µg/mL. The MIC (Klebsiella pneumoniae [6]) was > 128 µg/mL, the MIC (Pseudomonas aeruginosa [20]) was > 128 µg/mL and the MIC (Klebsiella pneumoniae [21]) was > 128 µg/mL. The MIC (Acinetobacter baumannii [7]) was > 128 µg/mL, the MIC (Escherichia coli [22]) was > 128 µg/mL and the MIC (Pseudomonas aeruginosa [23]) was > 128 µg/mL. For the same compound, the MIC (Pseudomonas aeruginosa [24]) was > 128 µg/mL, the MIC (Enterococcus faecalis [10]) was 4 µg/mL (≈ 9.49 µM) and the MIC (Enterococcus faecalis [11]) was 4 µg/mL (≈ 9.49 µM). For the same compound, the MIC (Pseudomonas aeruginosa [25]) was > 128 µg/mL.
With `Cc1cc(CNCCc2ccccc2)c(C)n1-c1ccc(Cl)cc1` the MIC (Staphylococcus aureus [12]) was 32 µg/mL (≈ 94.4 µM), the MIC (Staphylococcus aureus [13]) was 32 µg/mL (≈ 94.4 µM) and the MIC (Staphylococcus aureus [14]) was 32 µg/mL (≈ 94.4 µM). It also gave an MIC (Enterococcus faecalis [8]) of 8 µg/mL (≈ 23.6 µM), an MIC (Enterococcus faecalis [10]) of 32 µg/mL (≈ 94.4 µM) and an MIC (Enterococcus faecalis [11]) of 16 µg/mL (≈ 47.2 µM).
In the case of `Cc1cc(CNOCc2ccccc2)c(C)n1-c1ccc(F)cc1`, the MIC (Staphylococcus aureus [12]) is reported as > 64 µg/mL, the MIC (Staphylococcus aureus [13]) is reported as > 64 µg/mL and the MIC (Staphylococcus aureus [14]) is reported as > 64 µg/mL. For the same compound, the MIC (Enterococcus faecalis [8]) was > 64 µg/mL, the MIC (Enterococcus faecalis [10]) was > 64 µg/mL and the MIC (Enterococcus faecalis [11]) was > 64 µg/mL.
Compound `Cc1cc(CNCc2ccc(Cl)cc2)c(C)n1-c1ccc(Cl)cc1` has an MIC (Staphylococcus aureus [12]) of 32 µg/mL (≈ 89.1 µM), an MIC (Staphylococcus aureus [13]) of 32 µg/mL (≈ 89.1 µM) and an MIC (Staphylococcus aureus [14]) of 32 µg/mL (≈ 89.1 µM). The MIC (Enterococcus faecalis [8]) was 8 µg/mL (≈ 22.3 µM), the MIC (Enterococcus faecalis [10]) was 32 µg/mL (≈ 89.1 µM) and the MIC (Enterococcus faecalis [11]) was 16 µg/mL (≈ 44.5 µM).
For `Cc1cccc(-n2c(C)cc(CN3CCN(C4C5CC6CC(C5)CC4C6)CC3)c2C)c1` (stereo not drawn), the MIC (Staphylococcus aureus [12]) was 64 µg/mL (≈ 153 µM), the MIC (Staphylococcus aureus [13]) was 64 µg/mL (≈ 153 µM) and the MIC (Staphylococcus aureus [14]) was 64 µg/mL (≈ 153 µM). For the same compound, the MIC (Enterococcus faecalis [8]) was 64 µg/mL (≈ 153 µM), the MIC (Enterococcus faecalis [10]) was 64 µg/mL (≈ 153 µM) and the MIC (Enterococcus faecalis [11]) was 64 µg/mL (≈ 153 µM).
